What was measured:
[1] = target: T1, Homeodomain-interacting protein kinase 4 (Homo sapiens) (UniProt Q8NE63); assay: Inhibition of human recombinant HIPK4 at 500 nM in presence of ATP by radiometric assay relative to control
T1 sequence (whole entry): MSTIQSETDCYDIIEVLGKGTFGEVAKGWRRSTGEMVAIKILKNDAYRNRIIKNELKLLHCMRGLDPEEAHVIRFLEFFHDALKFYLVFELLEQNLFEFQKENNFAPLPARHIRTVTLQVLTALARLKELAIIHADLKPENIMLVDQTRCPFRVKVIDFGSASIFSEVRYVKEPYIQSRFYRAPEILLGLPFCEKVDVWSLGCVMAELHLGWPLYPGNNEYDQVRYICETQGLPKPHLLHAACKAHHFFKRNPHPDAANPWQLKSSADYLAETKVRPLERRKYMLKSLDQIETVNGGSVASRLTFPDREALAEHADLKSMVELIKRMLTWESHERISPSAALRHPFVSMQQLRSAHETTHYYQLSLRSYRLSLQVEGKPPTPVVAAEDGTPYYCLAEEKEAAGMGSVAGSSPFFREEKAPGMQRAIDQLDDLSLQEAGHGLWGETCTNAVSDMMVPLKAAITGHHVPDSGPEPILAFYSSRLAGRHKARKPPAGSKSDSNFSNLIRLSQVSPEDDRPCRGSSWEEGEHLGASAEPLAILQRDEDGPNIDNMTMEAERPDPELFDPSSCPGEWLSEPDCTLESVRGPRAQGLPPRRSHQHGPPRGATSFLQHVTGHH

[2] = target: T2, MAP/microtubule affinity-regulating kinase 4 (Homo sapiens) (UniProt Q96L34); assay: Inhibition of human recombinant MARK4 at 500 nM in presence of ATP by radiometric assay relative to control
T2 sequence (whole entry): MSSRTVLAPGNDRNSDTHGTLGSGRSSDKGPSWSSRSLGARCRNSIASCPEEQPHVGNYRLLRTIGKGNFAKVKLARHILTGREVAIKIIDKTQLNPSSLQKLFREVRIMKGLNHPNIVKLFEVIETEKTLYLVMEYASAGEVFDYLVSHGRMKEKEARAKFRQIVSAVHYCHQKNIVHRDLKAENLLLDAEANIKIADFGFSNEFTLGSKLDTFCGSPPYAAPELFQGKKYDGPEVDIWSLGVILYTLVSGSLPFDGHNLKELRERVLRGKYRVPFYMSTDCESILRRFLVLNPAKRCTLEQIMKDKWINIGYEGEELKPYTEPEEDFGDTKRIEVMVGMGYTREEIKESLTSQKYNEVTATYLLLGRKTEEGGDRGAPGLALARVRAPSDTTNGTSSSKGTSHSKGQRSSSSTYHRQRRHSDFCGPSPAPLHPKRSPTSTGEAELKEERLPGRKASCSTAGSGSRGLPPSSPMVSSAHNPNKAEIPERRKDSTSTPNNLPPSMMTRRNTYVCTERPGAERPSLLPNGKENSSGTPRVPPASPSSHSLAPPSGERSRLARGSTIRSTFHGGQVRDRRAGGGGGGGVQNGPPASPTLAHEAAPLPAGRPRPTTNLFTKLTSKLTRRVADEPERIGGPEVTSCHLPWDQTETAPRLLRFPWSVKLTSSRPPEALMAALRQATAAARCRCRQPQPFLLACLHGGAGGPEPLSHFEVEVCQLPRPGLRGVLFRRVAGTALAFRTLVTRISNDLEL

[3] = target: T3, Ephrin type-B receptor 3 (Homo sapiens) (UniProt P54753); assay: Inhibition of human recombinant EphB3 at 500 nM in presence of ATP by radiometric assay relative to control
T3 sequence (whole entry): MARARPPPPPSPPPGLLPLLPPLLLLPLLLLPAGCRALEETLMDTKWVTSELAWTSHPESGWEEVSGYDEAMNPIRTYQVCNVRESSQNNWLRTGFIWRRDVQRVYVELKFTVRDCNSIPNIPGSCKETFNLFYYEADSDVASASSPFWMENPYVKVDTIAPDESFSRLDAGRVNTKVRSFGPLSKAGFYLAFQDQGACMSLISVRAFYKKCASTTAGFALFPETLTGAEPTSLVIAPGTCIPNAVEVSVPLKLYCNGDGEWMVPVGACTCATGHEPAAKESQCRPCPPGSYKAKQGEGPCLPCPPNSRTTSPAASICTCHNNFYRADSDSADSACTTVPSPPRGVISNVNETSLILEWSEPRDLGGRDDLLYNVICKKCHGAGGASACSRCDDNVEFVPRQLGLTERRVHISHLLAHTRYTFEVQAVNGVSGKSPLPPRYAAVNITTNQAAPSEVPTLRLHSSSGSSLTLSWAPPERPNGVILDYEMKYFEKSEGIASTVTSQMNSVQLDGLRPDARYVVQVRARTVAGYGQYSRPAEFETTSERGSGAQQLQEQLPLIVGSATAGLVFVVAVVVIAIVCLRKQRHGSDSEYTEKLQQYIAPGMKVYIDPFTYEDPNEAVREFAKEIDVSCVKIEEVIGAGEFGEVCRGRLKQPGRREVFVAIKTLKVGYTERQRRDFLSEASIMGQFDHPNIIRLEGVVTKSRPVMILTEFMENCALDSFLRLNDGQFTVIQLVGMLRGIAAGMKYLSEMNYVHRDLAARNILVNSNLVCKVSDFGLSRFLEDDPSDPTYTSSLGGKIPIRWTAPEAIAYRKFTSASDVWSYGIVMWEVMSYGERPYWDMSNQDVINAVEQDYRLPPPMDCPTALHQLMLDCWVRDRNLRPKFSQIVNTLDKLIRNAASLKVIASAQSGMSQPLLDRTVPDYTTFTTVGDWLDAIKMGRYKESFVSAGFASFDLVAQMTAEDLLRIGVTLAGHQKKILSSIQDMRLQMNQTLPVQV

[4] = target: Serine-protein kinase ATM (Homo sapiens) (UniProt Q13315); assay: Inhibition of human recombinant ATM at 15 nM related to control ULK1
In short: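 Panel of 327 recombinant human kinases, each assayed in vitro by radiometric activity assay in duplicate at a single inhibitor concentration per compound, chosen with reference to its ULK1 inhibition. Activity remaining was expressed as percent of vehicle control, and percent inhibition was calculated as 100 minus percent activity remaining.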

Chain of Serine-protein kinase ATM (Homo sapiens) (Q13315 whole entry): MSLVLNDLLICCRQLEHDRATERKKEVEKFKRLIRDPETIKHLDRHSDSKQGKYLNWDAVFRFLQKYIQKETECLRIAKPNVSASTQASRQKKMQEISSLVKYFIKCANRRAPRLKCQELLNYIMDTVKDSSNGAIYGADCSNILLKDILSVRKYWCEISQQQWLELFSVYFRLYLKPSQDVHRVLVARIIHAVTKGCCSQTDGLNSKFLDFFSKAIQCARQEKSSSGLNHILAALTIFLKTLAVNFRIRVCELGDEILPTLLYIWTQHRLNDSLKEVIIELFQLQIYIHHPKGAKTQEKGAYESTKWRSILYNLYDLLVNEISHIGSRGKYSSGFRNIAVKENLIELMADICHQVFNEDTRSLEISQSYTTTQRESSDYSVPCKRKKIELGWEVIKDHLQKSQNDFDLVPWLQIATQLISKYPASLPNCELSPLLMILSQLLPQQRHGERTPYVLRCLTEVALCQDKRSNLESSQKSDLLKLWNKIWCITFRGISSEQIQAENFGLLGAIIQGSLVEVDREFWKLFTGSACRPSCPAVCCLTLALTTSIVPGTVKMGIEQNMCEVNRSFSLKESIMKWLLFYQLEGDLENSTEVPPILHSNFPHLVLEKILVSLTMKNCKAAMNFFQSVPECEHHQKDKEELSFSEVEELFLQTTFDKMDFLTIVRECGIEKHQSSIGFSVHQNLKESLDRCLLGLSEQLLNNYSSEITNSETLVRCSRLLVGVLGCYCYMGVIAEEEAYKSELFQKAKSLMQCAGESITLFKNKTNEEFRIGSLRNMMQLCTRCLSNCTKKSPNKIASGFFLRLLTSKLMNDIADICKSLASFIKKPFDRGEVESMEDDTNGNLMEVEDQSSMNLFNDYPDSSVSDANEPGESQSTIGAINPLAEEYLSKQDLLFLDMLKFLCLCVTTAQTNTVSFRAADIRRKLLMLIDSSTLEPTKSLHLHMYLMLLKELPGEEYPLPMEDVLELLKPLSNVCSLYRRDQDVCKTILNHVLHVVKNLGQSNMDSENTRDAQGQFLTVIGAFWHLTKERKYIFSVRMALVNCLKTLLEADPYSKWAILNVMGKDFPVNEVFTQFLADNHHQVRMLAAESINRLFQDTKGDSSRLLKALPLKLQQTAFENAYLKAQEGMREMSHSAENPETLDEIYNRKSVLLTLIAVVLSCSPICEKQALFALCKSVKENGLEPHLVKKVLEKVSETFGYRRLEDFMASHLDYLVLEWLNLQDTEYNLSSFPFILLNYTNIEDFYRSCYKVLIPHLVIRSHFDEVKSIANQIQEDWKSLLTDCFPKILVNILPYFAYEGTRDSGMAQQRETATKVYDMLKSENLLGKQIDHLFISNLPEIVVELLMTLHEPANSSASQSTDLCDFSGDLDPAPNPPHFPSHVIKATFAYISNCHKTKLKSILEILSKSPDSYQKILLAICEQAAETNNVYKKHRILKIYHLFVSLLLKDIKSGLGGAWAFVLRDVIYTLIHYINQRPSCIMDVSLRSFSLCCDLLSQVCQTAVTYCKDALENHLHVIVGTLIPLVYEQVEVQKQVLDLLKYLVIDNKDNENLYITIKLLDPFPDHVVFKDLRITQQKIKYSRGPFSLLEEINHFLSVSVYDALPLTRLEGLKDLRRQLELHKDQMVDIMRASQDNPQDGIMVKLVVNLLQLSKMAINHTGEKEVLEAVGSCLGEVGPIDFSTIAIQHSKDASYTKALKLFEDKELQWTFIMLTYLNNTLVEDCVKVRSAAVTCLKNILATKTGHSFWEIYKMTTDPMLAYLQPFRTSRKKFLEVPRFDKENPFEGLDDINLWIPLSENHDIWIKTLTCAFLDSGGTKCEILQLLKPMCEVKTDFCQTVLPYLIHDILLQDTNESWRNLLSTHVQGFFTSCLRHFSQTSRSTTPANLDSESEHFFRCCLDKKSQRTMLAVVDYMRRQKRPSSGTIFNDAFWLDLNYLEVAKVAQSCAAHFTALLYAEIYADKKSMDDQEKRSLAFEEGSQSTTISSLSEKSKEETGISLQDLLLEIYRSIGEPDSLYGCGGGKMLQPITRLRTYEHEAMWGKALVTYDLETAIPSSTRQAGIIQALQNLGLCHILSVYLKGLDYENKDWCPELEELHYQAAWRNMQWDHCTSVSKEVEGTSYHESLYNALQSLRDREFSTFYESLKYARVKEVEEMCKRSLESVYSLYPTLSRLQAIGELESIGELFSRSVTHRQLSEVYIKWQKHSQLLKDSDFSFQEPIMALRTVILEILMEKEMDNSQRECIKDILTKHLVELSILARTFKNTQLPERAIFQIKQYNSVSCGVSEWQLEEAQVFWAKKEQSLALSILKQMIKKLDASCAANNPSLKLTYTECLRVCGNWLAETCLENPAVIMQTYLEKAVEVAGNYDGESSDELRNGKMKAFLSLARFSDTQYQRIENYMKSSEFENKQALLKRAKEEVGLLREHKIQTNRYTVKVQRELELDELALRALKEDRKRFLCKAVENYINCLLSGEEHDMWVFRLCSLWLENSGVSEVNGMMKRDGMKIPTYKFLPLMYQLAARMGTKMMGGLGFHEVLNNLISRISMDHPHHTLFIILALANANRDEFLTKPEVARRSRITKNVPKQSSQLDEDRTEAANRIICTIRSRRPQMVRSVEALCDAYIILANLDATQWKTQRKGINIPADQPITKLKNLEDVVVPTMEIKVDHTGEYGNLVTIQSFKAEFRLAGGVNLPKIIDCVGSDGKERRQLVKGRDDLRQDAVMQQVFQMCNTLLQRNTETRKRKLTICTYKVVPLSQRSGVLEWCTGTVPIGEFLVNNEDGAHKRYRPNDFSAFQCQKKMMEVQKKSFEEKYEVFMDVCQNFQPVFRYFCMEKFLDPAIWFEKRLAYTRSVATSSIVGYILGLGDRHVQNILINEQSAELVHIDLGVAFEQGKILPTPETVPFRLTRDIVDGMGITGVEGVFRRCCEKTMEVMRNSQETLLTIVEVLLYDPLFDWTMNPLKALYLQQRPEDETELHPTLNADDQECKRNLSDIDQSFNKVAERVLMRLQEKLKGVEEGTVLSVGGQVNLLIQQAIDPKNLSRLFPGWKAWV

inhibition [1] [%]	inhibition [2] [%]	inhibition [3] [%]	fold change (FC) [4]	SMILES
9	58	0	–	CNC(=O)c1ccccc1Oc1nc(Nc2cc(OC)c(OC)c(OC)c2)ncc1Br
–	–	–	0.07	CC(C)[C@H](NC(=O)c1cc(-c2cnn3cc(-c4ccc(OCCN5CCCCC5)cc4)cnc23)cs1)C(F)(F)F
